Results published in paper PMC12818350 (Nature Biotechnology, 2025).
Non-standard residues stand in square brackets, D forms with d. No end group written: not given here.

How the values were obtained:
S. aureus SH1000 [1] = test: MIC assay; assay type: cell-based, Staphylococcus aureus
HeLa cells = test: Human cell toxicity assay; assay type: cell-based; conditions: MTT, 48 h, 32 and 3.2 µg ml−1, duplicate wells; three biologically independent replicates
Procedure, shortened: (§1)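 Cells grown in DMEM with 10% FBS, penicillin–streptomycin, glutamine and nonessential amino acids, and seeded in exponential phase at 5,000 per well, 37 °C, 5% CO2. Compound added from a DMSO stock in phenol red-free DMEM (final DMSO 0.5% or 0.05%). Vehicle sets 100% viability; camptothecin 40 µg ml−1 sets 0%. MTT added for 4 h, solubilized overnight, A570 read, normalized to percentage survival.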

HEK239 cells = test: Human cell toxicity assay; assay type: cell-based; conditions: MTT, 48 h, 32 and 3.2 µg ml−1, duplicate wells; three biologically independent replicates
Procedure, shortened: as §1

S. aureus SH1000 [2] = test: Mutant isolation by direct plating; assay type: cell-based, Staphylococcus aureus; conditions: 8× MIC, ~1 × 10^7 cells per ml, LB, 30 °C, overnight
S. aureus ClpX = S. aureus ClpX (Staphylococcus aureus, UniProt Q2FXQ7); test: Isothermal titration calorimetry; assay type: binding; conditions: 25 °C, ~30 μM His-ClpX, ~300 μM ligand
S. aureus ClpX, sequence (Q2FXQ7 whole entry): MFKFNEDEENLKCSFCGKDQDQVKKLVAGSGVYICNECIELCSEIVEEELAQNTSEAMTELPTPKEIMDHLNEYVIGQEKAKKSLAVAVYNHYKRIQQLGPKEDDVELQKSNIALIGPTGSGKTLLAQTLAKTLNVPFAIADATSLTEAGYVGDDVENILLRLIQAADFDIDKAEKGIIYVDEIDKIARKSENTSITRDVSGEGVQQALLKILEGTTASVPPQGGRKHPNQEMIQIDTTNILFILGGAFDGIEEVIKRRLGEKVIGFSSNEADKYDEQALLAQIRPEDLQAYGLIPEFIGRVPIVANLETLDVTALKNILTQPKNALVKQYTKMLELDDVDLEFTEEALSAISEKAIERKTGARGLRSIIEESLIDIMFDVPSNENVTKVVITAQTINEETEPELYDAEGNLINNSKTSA

For “[dT]PFYL (also: lariat or depsi (positions not given here)) [synBNP 27, trigintamicin]”, the “antibiotic activity after shifting the assay conditions to 37 °C (in words)” value (S. aureus SH1000 [1]; S. aureus, 37 °C instead of 30 °C) was “abolished”, the “antibiotic activity against S. aureus (in words)” value (S. aureus SH1000 [1]; resolved trigintamicin isomers after resynthesis, 30 °C) was “showing antibiotic activity” and the “human cell toxicity (in words)” value (HeLa cells) was “human cell cytotoxicity”. For the same substance, the “human cell toxicity (in words)” value (HEK239 cells) was “human cell cytotoxicity”, the “resistant mutants by direct plating” value (S. aureus SH1000 [2]) was “generated resistant mutants” and the “binding to ClpX by ITC (in words)” value (S. aureus ClpX) was “bound ClpX”.
